ChEMBL document CHEMBL1143677, “Discovery of 4-aryl-4H-chromenes as a new series of apoptosis inducers using a cell- and caspase-based high-throughput screening assay. 3. Structure-activity relationships of fused rings at the 7,8-positions” (J Med Chem, 2007)

Assays:
NCI-H1299 = assay: Apoptosis inducing activity in human H1299 cells by caspase activation assay; type: functional, cell-based
Summary of the method: (§1)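 Cell-based caspase activation (apoptosis induction) HTS assay run in T47D breast and H1299 non-small-cell lung cancer cells; EC50 reported as mean ± SEM of three or more experiments.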

T47D [1] = assay: Apoptosis inducing activity in human T47D cells by caspase activation assay; type: functional, cell-based; summary of the method: as §1
T47D [2] = assay: Growth inhibition of human T47D cells after 48 hrs; type: functional
Summary of the method: (§2)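 Cells were exposed continuously to compound for 48 h at 37 °C in 96-well format. CellTiter-Glo reagent was added with agitation, then 10-15 min at room temperature before luminescence read-out.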

[3] = Growth inhibition of human H1299 cells after 48 hrs; type: functional; details: NCI-H1299, 48 h; summary of the method: as §2
Tubulin = assay: Inhibition of tubulin polymerization; type: protein-complex assay, Homo sapiens

| SMILES | EC50 (NCI-H1299) [nM] | EC50 (T47D [1]) [nM] | GI50 (T47D [2]) [nM] | GI50 [3] [nM] | IC50 (Tubulin) [nM] |
| --- | --- | --- | --- | --- | --- |
| COc1cc(C2C(C#N)=C(N)Oc3c2ccc2ncccc32)cc(OC)c1OC (stereo not given) | 22 | 160 |  |  |  |
| COc1cc(C2C(C#N)=C(N)Oc3c2ccc(N)c3N)cc(Br)c1OC (stereo not given) |  |  | 150 | 31 |  |
| Cc1cncc(C2C(C#N)=C(N)Oc3c2ccc2cnccc32)c1 (stereo not given) | 290 | 230 |  |  |  |
| COc1cccc(C2C(C#N)=C(N)Oc3c2ccc2[nH]ccc32)c1 (stereo not given) | 66 | 52 |  |  |  |
| COc1cc(C2C(C#N)=C(N)Oc3c2ccc2cnccc32)cc(OC)c1OC (stereo not given) | 440 | 120 |  |  |  |
| N#CC1=C(N)Oc2c(ccc3[nH]ccc23)C1c1cccnc1 (stereo not given) | 190 | 110 |  |  |  |
| N#CC1=C(N)Oc2c(ccc3[nH]ccc23)C1c1cccc(C#N)c1 (stereo not given) | 43 | 43 |  |  |  |
| N#CC1=C(N)Oc2c(ccc3[nH]ccc23)C1c1ccccc1 (stereo not given) | 430 |  |  |  |  |
| COc1cc(C2C(C#N)=C(N)Oc3c2ccc2[nH]c(C)cc32)cc(Br)c1OC (stereo not given) | 57 |  | 89 | 140 |  |
| COc1cc(C2C(C#N)=C(N)Oc3c2ccc2cc[nH]c32)cc(OC)c1OC (stereo not given) | 180 | 72 |  |  |  |
| COc1cc(C2C(C#N)=C(N)Oc3c2ccc2cnccc32)cc(I)c1OC (stereo not given) | 130 | 64 |  |  |  |
| COc1cc(C2C(C#N)=C(N)Oc3c2ccc2cc[nH]c32)cc(Br)c1O (stereo not given) | 80 | 35 | 70 | 70 |  |
| COc1cc(C2C(C#N)=C(N)Oc3c2ccc2ccccc32)cc(Br)c1OC (stereo not given) | 93 | 73 |  |  |  |
| COc1cc(OC)cc(C2C(C#N)=C(N)Oc3c2ccc2[nH]ccc32)c1 (stereo not given) | 120 | 30 |  |  |  |
| COc1cc(OC)cc(C2C(C#N)=C(N)Oc3c2ccc2cc[nH]c32)c1 (stereo not given) | 59 | 31 |  |  |  |
| COc1cc(C2C(C#N)=C(N)Oc3c2ccc2nccnc32)cc(Br)c1OC (stereo not given) | 860 | 460 | 450 | 550 |  |
| N#CC1=C(N)Oc2c(ccc3cnccc23)C1c1cncc(Br)c1 (stereo not given) | 150 | 120 |  |  |  |

| SMILES | EC50 (NCI-H1299) [nM] | EC50 (T47D [1]) [nM] | GI50 (T47D [2]) [nM] | GI50 [3] [nM] | IC50 (Tubulin) [nM] |
| --- | --- | --- | --- | --- | --- |
| COc1cc(C2C(C#N)=C(N)Oc3c2ccc2nc(C)c(C)nc32)cc(Br)c1OC (stereo not given) | 2720 | 2120 |  |  |  |
| N#CC1=C(N)Oc2c(ccc3[nH]ccc23)C1c1cccc([N+](=O)[O-])c1 (stereo not given) | 96 | 68 |  |  |  |
| COc1cc(C2C(C#N)=C(N)Oc3c2ccc2cccnc32)cc(Br)c1OC (stereo not given) | 94 | 29 |  |  |  |
| COc1cc(C2C(C#N)=C(N)Oc3c2ccc2ccccc32)cc(OC)c1OC (stereo not given) | 67 | 27 |  |  |  |
| COc1cc(C2C(C#N)=C(N)Oc3c2ccc2[nH]ccc32)cc(OC)c1OC (stereo not given) | 77 | 30 |  |  |  |
| COc1cccc(C2C(C#N)=C(N)Oc3c2ccc2cc[nH]c32)c1 (stereo not given) | 140 | 88 |  |  |  |
| COc1cc(C2C(C#N)=C(N)Oc3c2ccc2ccccc32)cc(I)c1OC (stereo not given) | 128 | 64 |  |  |  |
| COc1cc(C2C(C#N)=C(N)Oc3c2ccc2c3CCCC2)cc(Br)c1OC (stereo not given) | 520 | 190 |  |  |  |
| COc1cc(C2C(C#N)=C(N)Oc3c2ccc2cnccc32)cc(Br)c1OC (stereo not given) | 150 | 61 | 57 | 71 |  |
| COc1cc(C2C(C#N)=C(N)Oc3c2ccc2ncccc32)cc(Br)c1OC (stereo not given) | 140 | 65 |  |  |  |
| N#CC1=C(N)Oc2c(ccc3cc[nH]c23)C1c1cccc(C#N)c1 (stereo not given) | 130 | 120 |  |  |  |
| COc1cc(C2C(C#N)=C(N)Oc3c2ccc2cc[nH]c32)cc(Br)c1OC (stereo not given) | 53 |  | 9 | 6 | 900 |
| COc1cc(C2C(C#N)=C(N)Oc3c2ccc2[nH]ccc32)cc(Br)c1OC (stereo not given) | 13 |  | 8 | 19 | 400 |
| COc1cc(C2C(C#N)=C(N)Oc3c2ccc2[nH]ccc32)cc(Br)c1O (stereo not given) | 25 | 13 | 57 | 71 |  |
| COc1cncc(C2C(C#N)=C(N)Oc3c2ccc2[nH]ccc32)c1 (stereo not given) | 30 | 16 |  |  |  |
| Cc1cncc(C2C(C#N)=C(N)Oc3c2ccc2[nH]ccc32)c1 (stereo not given) | 65 | 13 | 73 | 100 |  |
